Test results from ChEMBL document CHEMBL2440065, “Identification of a novel benzoxazolone derivative as a selective, orally active 18 kDa translocator protein (TSPO) ligand” (J Med Chem, 2013).

What was measured:
Mus musculus [1] = assay: Neurotoxicity in ddY mouse assessed as elongation of hexobarbital-induced sleep at 300 mg/kg, po after 1 hr relative to diazepam; type: toxicity, organism-based; design: dose 300 mg/kg, route oral; conditions: in vivo
Mus musculus [2] = assay: Neurotoxicity in ddY mouse assessed as reduction in locomotor activity at 10 to 100 mg/kg, po after 1 hr; type: toxicity, organism-based; design: dose 10-100 mg/kg, route oral; conditions: in vivo
Rattus norvegicus = assay: Neurotoxicity in Wistar rat assessed as memory impairment at 3 to 30 mg/kg, po after 1 hr by passive avoidance test; type: toxicity, organism-based; design: dose 3-30 mg/kg, route oral; conditions: in vivo
Mus musculus [3] = assay: Neurotoxicity in ddY mouse assessed as motor impairment at 10 to 100 mg/kg, po after 1 hr by horizontal rotarod test; type: toxicity, organism-based; design: dose 10-100 mg/kg, route oral; conditions: in vivo
[4] = Ratio of drug level in brain to blood in rat at 10 mg/kg, po; type: ADME, organism-based; design: dose 10 mg/kg, route oral
In short: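 Rats dosed orally at 10 mg/kg (HCl salt); brain and blood drug concentrations measured and expressed as brain/blood ratio.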

Mus musculus [5] = assay: Neurotoxicity in ddY mouse assessed as motor impairment at 300 mg/kg, po after 1 hr by horizontal rotarod test; type: toxicity, organism-based; design: dose 300 mg/kg, route oral; conditions: in vivo
[6] = Solubility of the compound at pH 6.8; type: physicochemical; conditions: buffer
In short: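 Solubility measured in pH 6.8 buffer containing bile acids; compound tested as free base and as HCl salt.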

Compound | Activity (Mus musculus [1]) | Activity (Mus musculus [2]) | Activity (Rattus norvegicus) | Activity (Mus musculus [3]) | Kp [4] | Activity (Mus musculus [5]) | solubility [6]
CN(C(=O)Cn1c(=O)oc2ccc(-c3cccnc3)cc21)c1ccc(C(F)(F)F)cc1.Cl | Non-toxic | Non-toxic | Non-toxic | Non-toxic | 1.2 | – | –
CN(C(=O)Cn1c(=O)oc2ccc(-c3ccc(OC(F)(F)F)cc3)cc21)c1cccnc1.Cl | – | – | – | – | 1.3 | Toxic | 23 µg/mL
